In ChEMBL document CHEMBL1128488, “4-Diazinyl- and 4-pyridinylimidazoles: potent angiotensin II antagonists. A study of their activity and computational characterization” (J Med Chem, 1995):

Columns and labels:
[1] = target: T1, Angiotensin II receptor (AT-1) type-1 (Rattus norvegicus, UniProt P29089+P25095); assay: Inhibition of [3H]angiotensin II binding to rat adrenal cortex membrane containing angiotensin II receptor, type 1; assay type: tissue-based
T1 sequence (P29089 whole entry): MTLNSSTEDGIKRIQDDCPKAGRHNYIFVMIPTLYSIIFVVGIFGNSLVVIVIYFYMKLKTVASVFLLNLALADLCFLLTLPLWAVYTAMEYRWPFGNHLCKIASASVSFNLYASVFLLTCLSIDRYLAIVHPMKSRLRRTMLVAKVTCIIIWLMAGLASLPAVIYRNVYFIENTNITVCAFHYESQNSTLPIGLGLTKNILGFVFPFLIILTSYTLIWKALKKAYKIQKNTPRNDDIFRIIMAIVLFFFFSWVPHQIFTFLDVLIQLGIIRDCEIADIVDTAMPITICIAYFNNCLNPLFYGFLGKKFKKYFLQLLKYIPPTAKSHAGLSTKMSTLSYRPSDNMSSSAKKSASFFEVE
T1 sequence (P25095 whole entry): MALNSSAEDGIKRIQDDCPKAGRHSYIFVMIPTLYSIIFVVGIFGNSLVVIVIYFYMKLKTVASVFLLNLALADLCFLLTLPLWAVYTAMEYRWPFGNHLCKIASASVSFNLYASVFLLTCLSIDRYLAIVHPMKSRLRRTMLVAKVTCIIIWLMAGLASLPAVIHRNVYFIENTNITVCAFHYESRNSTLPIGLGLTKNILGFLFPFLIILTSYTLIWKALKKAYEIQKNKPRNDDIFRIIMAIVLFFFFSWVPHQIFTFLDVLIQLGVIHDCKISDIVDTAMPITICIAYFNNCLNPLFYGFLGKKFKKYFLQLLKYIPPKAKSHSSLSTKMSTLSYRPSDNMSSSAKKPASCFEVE

[2] = test system: Rattus norvegicus; assay: In vivo concentration inhibiting angiotensin II (A II) induced pressor response in conscious normotensive rats 30 mins after oral administration of 2 uM/kg.; assay type: functional
How it was run: (§1)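 Male Sprague-Dawley rats (280–340 g), premedicated ip with fentanyl/fluanisone and anesthetized with pentobarbital iv during preparation, then tested conscious. Vehicle or compound given orally by stomach tube at 2 μmol kg−1. A II bolus injections every 15 min for the first hour, then every 30 min, over 4 h.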

[3] = test system: Rattus norvegicus; assay: In vivo concentration inhibiting angiotensin II (A II) induced pressor response in conscious normotensive rats 15 mins after oral administration of 2 uM/kg.; assay type: functional; how it was run: as §1

SMILES	Ki [1]	Inhibition [2]	Inhibition [3]
CCCCc1nc(-c2nc(C)ccc2C(=O)OC)cn1Cc1ccc(-c2ccccc2-c2nn[nH]n2)cc1	0.032 µM	–	–
CCCCc1nc(-c2cc(C(=O)OC)cc(C)[n+]2[O-])cn1Cc1ccc(-c2ccccc2-c2nn[nH]n2)cc1	0.18 µM	–	–
CCCCc1nc(-c2ccc(C)n[n+]2[O-])cn1Cc1ccc(-c2ccccc2-c2nn[nH]n2)cc1	0.044 µM	-35%	–
CCCCc1nc(-c2cccnc2C(=O)OC)cn1Cc1ccc(-c2ccccc2-c2nn[nH]n2)cc1	0.045 µM	–	–
CCCCc1nc(-c2ccc(C(=O)OC)c[n+]2[O-])cn1Cc1ccc(-c2ccccc2-c2nn[nH]n2)cc1	0.027 µM	–	–
CCCCc1nc(-c2c(C(=O)OC)ccc[n+]2[O-])cn1Cc1ccc(-c2ccccc2-c2nn[nH]n2)cc1	0.029 µM	–	–
CCCCc1nc(-c2nc(C)c[n+]([O-])c2C)cn1Cc1ccc(-c2ccccc2-c2nn[nH]n2)cc1	0.0044 µM	-21%	–
CCCCc1nc(-c2ccc(C(=O)OC)cn2)cn1Cc1ccc(-c2ccccc2-c2nn[nH]n2)cc1	0.012 µM	-33%	–
CCCCc1nc(-c2c(OC)ccc(C)[n+]2[O-])cn1Cc1ccc(-c2ccccc2-c2nn[nH]n2)cc1	0.038 µM	-22%	–
CCCCc1nc(-c2cccc(C(=O)OC)n2)cn1Cc1ccc(-c2ccccc2-c2nn[nH]n2)cc1	0.019 µM	-23%	–
CCCCc1nc(-c2c(C(=O)OC)c(C)cc(C)[n+]2[O-])cn1Cc1ccc(-c2ccccc2-c2nn[nH]n2)cc1	0.0091 µM	-29%	–
CCCCc1nc(-c2cc(C(=O)OC)c[n+]([O-])c2)cn1Cc1ccc(-c2ccccc2-c2nn[nH]n2)cc1	0.041 µM	–	–
CCCCc1nc(-c2c(C)ncc(C)[n+]2[O-])cn1Cc1ccc(-c2ccccc2-c2nn[nH]n2)cc1	0.0025 µM	-44%	–
CCCCc1nc(-c2nccnc2C(=O)OC)cn1Cc1ccc(-c2ccccc2-c2nn[nH]n2)cc1	0.09 µM	–	–
CCCCc1nc(-c2nc(C)ccc2OC)cn1Cc1ccc(-c2ccccc2-c2nn[nH]n2)cc1	0.25 µM	–	–
CCCCc1nc(-c2ncccc2C(=O)OC)cn1Cc1ccc(-c2ccccc2-c2nn[nH]n2)cc1	0.04 µM	–	–
CCCCc1nc(-c2ccc(C(=O)OC)nn2)cn1Cc1ccc(-c2ccccc2-c2nn[nH]n2)cc1	0.0088 µM	-9.3%	–
CCCCc1nc(-c2cnc(C(=O)OC)nc2C)cn1Cc1ccc(-c2ccccc2-c2nn[nH]n2)cc1	0.07 µM	–	–
CCCCc1nc(-c2c(C(=O)OC)ccc(C)[n+]2[O-])cn1Cc1ccc(-c2ccccc2-c2nn[nH]n2)cc1	0.0045 µM	-55%	–
CCCCc1nc(-c2nc(C)cc(C)c2C(=O)OC)cn1Cc1ccc(-c2ccccc2-c2nn[nH]n2)cc1	0.053 µM	–	–
CCCCc1nc(-c2ccc(C(=O)OC)[n+]([O-])n2)cn1Cc1ccc(-c2ccccc2-c2nn[nH]n2)cc1	0.054 µM	–	–
CCCCc1nc(-c2ccc(C)[n+]([O-])n2)cn1Cc1ccc(-c2ccccc2-c2nn[nH]n2)cc1	0.04 µM	-27%	–
CCCCc1nc(Cl)c(CO)n1Cc1ccc(-c2ccccc2-c2nnn[nH]2)cc1 [LOSARTAN]	–	-33%	–

Now from value to molecule, other results behind:

Ki [1]	SMILES	Inhibition [2]	Inhibition [3]
0.059 µM	CCCCc1nc(-c2ncccn2)cn1Cc1ccc(-c2ccccc2-c2nn[nH]n2)cc1	–	–
0.243 µM	CCCCc1nc(-c2cncc[n+]2[O-])cn1Cc1ccc(-c2ccccc2-c2nn[nH]n2)cc1	–	–
0.29 µM	CCCCc1nc(-c2ncccc2OC)cn1Cc1ccc(-c2ccccc2-c2nn[nH]n2)cc1	–	–
0.03 µM	CCCCc1nc(-c2cncc(C(=O)OC)c2)cn1Cc1ccc(-c2ccccc2-c2nn[nH]n2)cc1	–	–
0.025 µM	CCCCc1nc(-c2cccc(OC)n2)cn1Cc1ccc(-c2ccccc2-c2nn[nH]n2)cc1	–	-11%
0.067 µM	CCCCc1nc(-c2cnccc2C(=O)OC)cn1Cc1ccc(-c2ccccc2-c2nn[nH]n2)cc1	–	–
0.025 µM	CCCCc1nc(-c2cnc[n+]([O-])c2)cn1Cc1ccc(-c2ccccc2-c2nn[nH]n2)cc1	–	–
0.012 µM	CCCCc1nc(-c2ccc(C)nn2)cn1Cc1ccc(-c2ccccc2-c2nn[nH]n2)cc1	–	-30%
0.042 µM	CCCCc1nc(-c2cncnc2)cn1Cc1ccc(-c2ccccc2-c2nn[nH]n2)cc1	–	–
0.04 µM	CCCCc1nc(-c2cnccn2)cn1Cc1ccc(-c2ccccc2-c2nn[nH]n2)cc1	–	–
0.077 µM	CCCCc1nc(-c2nc(C)cnc2C)cn1Cc1ccc(-c2ccccc2-c2nn[nH]n2)cc1	-18%	–
0.061 µM	CCCCc1nc(-c2nccc[n+]2[O-])cn1Cc1ccc(-c2ccccc2-c2nn[nH]n2)cc1	–	–
